Data taken from ChEMBL document CHEMBL2407075, “Sulphonamido-quinoxalines: search for anticancer agent” (Eur J Med Chem, 2013).

Tests used:
[1] = Oral bioavailability in human; type: ADME, organism-based; details: in silico prediction
[2] = test system: UO-31; test: Growth inhibition of human UO31 cells assessed as cell growth at 10^-4 M after 48 hrs by sulforhodamine B assay; type: functional; details: UO-31, 48 h, read-out: Activity
[3] = test system: Malme-3M; test: Growth inhibition of human MALME-3M cells assessed as cell growth at 10^-4 M after 48 hrs by sulforhodamine B assay; type: functional; details: read-out: Activity
[4] = test system: NCI-H226; test: Growth inhibition of human NCI-H226 cells assessed as cell growth at 10^-4 M after 48 hrs by sulforhodamine B assay; type: functional; details: NCI-H226, 48 h, read-out: Activity
[5] = test system: SK-MEL-28; test: Growth inhibition of human SK-MEL-28 cells assessed as cell growth at 10^-5 M after 48 hrs by sulforhodamine B assay; type: functional; details: SK-MEL-28, 48 h, read-out: Activity
[6] = test system: KM12; test: Growth inhibition of human KM12 cells assessed as cell growth at 10^-6 M after 48 hrs by sulforhodamine B assay; type: functional; details: KM12, 48 h, read-out: Activity
[7] = test system: MDA-MB-231; test: Growth inhibition of human MDA-MB-231 cells at 10 uM after 48 hrs by sulforhodamine B assay; type: functional; details: MDA-MB-231, 48 h, read-out: GI
How it was run: (§1)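 Single-dose screen at 10 µM across the NCI 60 panel. Cells in RPMI 1640 with 5% FBS and 2 mM L-glutamine, plated at 5000–40,000/well and preincubated 24 h at 37 °C, 5% CO2. Drug in DMSO, 48 h exposure. Fixed with TCA, stained with SRB, A515 read. Percent growth is taken relative to untreated control, and inhibition is 100 minus growth.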

[8] = test system: PC-3; test: Growth inhibition of human PC3 cells at 10 uM after 48 hrs by sulforhodamine B assay; type: functional; details: PC-3, 48 h, read-out: GI; how it was run: as §1
[9] = test system: MCF7; test: Growth inhibition of human MCF7 cells at 10 uM after 48 hrs by sulforhodamine B assay; type: functional; details: MCF7, 48 h, read-out: GI; how it was run: as §1
[10] = test system: TK-10; test: Growth inhibition of human TK10 cells at 10 uM after 48 hrs by sulforhodamine B assay; type: functional; details: TK-10, 48 h, read-out: GI; how it was run: as §1
[11] = test system: SN12C; test: Growth inhibition of human SN12C cells at 10 uM after 48 hrs by sulforhodamine B assay; type: functional; details: read-out: GI; how it was run: as §1
[12] = test system: CAKI-1; test: Growth inhibition of human CAKI-1 cells at 10 uM after 48 hrs by sulforhodamine B assay; type: functional; details: CAKI-1, 48 h, read-out: GI
How it was run: (§2)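 Single-dose NCI-60 prescreen at 10 µM for 48 h at 37 °C and 5% CO2, using cells grown in RPMI 1640 with 5% FBS and 2 mM glutamine. Protein was measured by SRB after TCA fixation: 10% final for adherent lines, 16% for suspension lines. Absorbance was read at 515 nm. Percent growth inhibition was obtained by subtracting percent growth from 100.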

[13] = test system: A498; test: Growth inhibition of human A498 cells at 10 uM after 48 hrs by sulforhodamine B assay; type: functional; details: A498, 48 h, read-out: GI; how it was run: as §2
[14] = test system: ACHN; test: Growth inhibition of human ACHN cells at 10 uM after 48 hrs by sulforhodamine B assay; type: functional; details: read-out: GI; how it was run: as §2
[15] = test system: SK-OV-3; test: Growth inhibition of human SKOV3 cells at 10 uM after 48 hrs by sulforhodamine B assay; type: functional; details: SK-OV-3, 48 h, read-out: GI; how it was run: as §1
[16] = test system: OVCAR-8; test: Growth inhibition of human OVCAR8 cells at 10 uM after 48 hrs by sulforhodamine B assay; type: functional; details: OVCAR-8, 48 h, read-out: GI; how it was run: as §1
[17] = test system: OVCAR-5; test: Growth inhibition of human OVCAR5 cells at 10 uM after 48 hrs by sulforhodamine B assay; type: functional; details: OVCAR-5, 48 h, read-out: GI; how it was run: as §1
[18] = test system: OVCAR-3; test: Growth inhibition of human OVCAR3 cells at 10 uM after 48 hrs by sulforhodamine B assay; type: functional; details: OVCAR-3, 48 h, read-out: GI; how it was run: as §1
[19] = test system: UACC-62; test: Growth inhibition of human UACC62 cells at 10 uM after 48 hrs by sulforhodamine B assay; type: functional; details: UACC-62, 48 h, read-out: GI; how it was run: as §1
[20] = test system: SK-MEL-28; test: Growth inhibition of human SK-MEL-28 cells at 10 uM after 48 hrs by sulforhodamine B assay; type: functional; details: SK-MEL-28, 48 h, read-out: GI; how it was run: as §1
[21] = test system: MDA-MB-435; test: Growth inhibition of human MDA-MB-435 cells at 10 uM after 48 hrs by sulforhodamine B assay; type: functional; details: MDA-MB-435, 48 h, read-out: GI; how it was run: as §1
[22] = test system: M14; test: Growth inhibition of human M14 cells at 10 uM after 48 hrs by sulforhodamine B assay; type: functional; details: M14, 48 h, read-out: GI; how it was run: as §1
[23] = test system: SNB-75; test: Growth inhibition of human SNB75 cells at 10 uM after 48 hrs by sulforhodamine B assay; type: functional; details: SNB-75, 48 h, read-out: GI; how it was run: as §1
[24] = test system: SF-539; test: Growth inhibition of human SF539 cells at 10 uM after 48 hrs by sulforhodamine B assay; type: functional; details: SF-539, 48 h, read-out: GI; how it was run: as §1
[25] = test system: SF-268; test: Growth inhibition of human SF268 cells at 10 uM after 48 hrs by sulforhodamine B assay; type: functional; details: SF-268, 48 h, read-out: GI; how it was run: as §1
[26] = test system: NCI-H322M; test: Growth inhibition of human NCI-H322M cells at 10 uM after 48 hrs by sulforhodamine B assay; type: functional; details: read-out: GI; how it was run: as §1
[27] = test system: NCI-H226; test: Growth inhibition of human NCI-H226 cells at 10 uM after 48 hrs by sulforhodamine B assay; type: functional; details: NCI-H226, 48 h, read-out: GI; how it was run: as §1
[28] = Growth inhibition of human EKVX cells at 10 uM after 48 hrs by sulforhodamine B assay; type: functional; details: read-out: GI
How it was run: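 NCI-60 one-dose primary screen at a single 10 µM concentration. Cells in RPMI 1640 with 5% FBS, preincubated 24 h at 37 °C, 5% CO2. Drug exposure 48 h, then TCA fixation, SRB staining and absorbance at 515 nm. Percent growth calculated against time-zero and untreated control wells, then converted to percent growth inhibition.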

[29] = test system: MOLT-4; test: Growth inhibition of human MOLT4 cells at 10 uM after 48 hrs by sulforhodamine B assay; type: functional; details: MOLT-4, 48 h, read-out: GI; how it was run: as §1
[30] = test system: RPMI-8226; test: Growth inhibition of human RPMI8226 cells at 10 uM after 48 hrs by sulforhodamine B assay; type: functional; details: RPMI-8226, 48 h, read-out: GI; how it was run: as §1
[31] = test system: CCRF-CEM; test: Growth inhibition of human CCRF-CEM cells at 10 uM after 48 hrs by sulforhodamine B assay; type: functional; details: read-out: GI; how it was run: as §2
[32] = test system: K562; test: Growth inhibition of human K562 cells at 10 uM after 48 hrs by sulforhodamine B assay; type: functional; details: K562, 48 h, read-out: GI; how it was run: as §1

Compound: O=S(=O)(Nc1ccc(Cl)cc1)c1ccc2nc(-c3ccccc3)c(-c3ccccc3)nc2c1
- bioavailability [1]: 100%
- growth at 100 µM [2]: 75%
- growth at 100 µM [3]: 108%
- growth at 100 µM [4]: 73%
- growth at 10 µM [5]: 21%
- growth at 1 µM [6]: 102%
- inhibition of growth at 10 µM [7]: 54.3%
- inhibition of growth at 10 µM [8]: 60%
- inhibition of growth at 10 µM [9]: 47.7%
- inhibition of growth at 10 µM [10]: 2.84%
- inhibition of growth at 10 µM [11]: 26.9%
- inhibition of growth at 10 µM [12]: 33.9%
- inhibition of growth at 10 µM [13]: 44.3%
- inhibition of growth at 10 µM [14]: 23.9%
- inhibition of growth at 10 µM [15]: 18.5%
- inhibition of growth at 10 µM [16]: 34.8%
- inhibition of growth at 10 µM [17]: 18.3%
- inhibition of growth at 10 µM [18]: 28.8%
- inhibition of growth at 10 µM [19]: 30.6%
- inhibition of growth at 10 µM [20]: 14.6%
- inhibition of growth at 10 µM [21]: 35.6%
- inhibition of growth at 10 µM [22]: 31%
- inhibition of growth at 10 µM [23]: 45.1%
- inhibition of growth at 10 µM [24]: 25.9%
- inhibition of growth at 10 µM [25]: 14.1%
- inhibition of growth at 10 µM [26]: 32.8%
- inhibition of growth at 10 µM [27]: -2.45%
- inhibition of growth at 10 µM [28]: 57.8%
- inhibition of growth at 10 µM [29]: 60.8%
- inhibition of growth at 10 µM [30]: 86%
- inhibition of growth at 10 µM [31]: 61.9%
- inhibition of growth at 10 µM [32]: 55.6%
